# The source made the active and inactive calls. The calls are words filed in the database; no cut-off is given here.
# Assays:
# SK-BR-3 [1] = experiment: Cell cycle arrest in human SKBR3 cells by accumulation of cells at G2/M phase at 200 uM after 48 hrs by propidium iodide-staining based flow cytometry (reference value: 16%); type: functional
# [2] = biological target: T1, Tissue alpha-L-fucosidase (Bos taurus) (UniProt Q2KIM0); experiment: Inhibition of alpha-L-fucosidase from bovine kidney at 1 mM at pH 6
# T1 sequence (whole entry): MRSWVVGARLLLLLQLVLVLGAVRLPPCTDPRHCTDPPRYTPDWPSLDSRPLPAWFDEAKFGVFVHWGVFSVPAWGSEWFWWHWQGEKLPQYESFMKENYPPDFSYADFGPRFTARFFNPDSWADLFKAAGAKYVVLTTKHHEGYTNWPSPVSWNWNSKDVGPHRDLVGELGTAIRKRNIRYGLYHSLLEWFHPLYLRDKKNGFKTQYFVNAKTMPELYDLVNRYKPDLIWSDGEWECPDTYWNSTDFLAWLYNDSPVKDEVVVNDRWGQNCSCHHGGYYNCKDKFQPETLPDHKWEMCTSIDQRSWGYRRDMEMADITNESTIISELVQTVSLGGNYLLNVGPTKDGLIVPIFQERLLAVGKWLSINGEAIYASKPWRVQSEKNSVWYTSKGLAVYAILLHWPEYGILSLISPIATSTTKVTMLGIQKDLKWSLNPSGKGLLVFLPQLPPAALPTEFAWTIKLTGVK
# Summary of the method: (§1)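 Glycosidase panel of commercial enzymes assayed at each enzyme's optimal pH with compound at 1 mM; percentage inhibition of enzyme activity calculated.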
# [3] = Cytotoxicity in human multiple myeloma cells assessed as pre-necrotic cells at 200 uM after 24 hrs by annexin V/propidium iodide staining based flow cytometry (reference value: 42.1%); type: functional, Multiple myeloma cell
# [4] = biological target: Beta-galactosidase (Escherichia coli) (UniProt Q8VNN2); experiment: Inhibition of beta-galactosidase from Escherichia coli at 1 mM at pH 7; summary of the method: as §1
# Canavalia ensiformis [5] = experiment: Inhibition of beta-N-acetylglucosaminidase from jack bean at pH 5; design: concentration or dose not given beside the values; details: concentration not given here
# [6] = Cytotoxicity in human B-CLL assessed as viable cells at 200 uM after 24 hrs by annexin V/propidium iodide staining based flow cytometry (reference value: 65.8 to 78%); type: functional; details: read-out: Activity
# MDA-MB-231 = experiment: Cytotoxicity against human MDA-MB-231 cells after 72 hrs by colorimetric assay; type: functional, cell-based; details: Homo sapiens, MDA-MB-231, 72 h; read-out: IC50
# Summary of the method: (§2)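 Cells grown in McCoy's medium (adherent lines) or RPMI-1640 (U266), each with 10% FBS, L-glutamine and antibiotics, at 37 °C in 5% CO₂. Compound dissolved as a 100 mM DMSO stock, final DMSO ≤0.4%. Cells were exposed for 72 h across a 10^-2 to 400 µM range. Viability was read by CellTiter 96 Aqueous (2–4 h incubation, absorbance 490 nm). Triplicate wells; IC50 from curve fitting.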
# SK-BR-3 [7] = experiment: Cell cycle arrest in human SKBR3 cells by accumulation of cells at S phase at 50 uM after 48 hrs by propidium iodide-staining based flow cytometry (reference value: 30%); type: functional
# [8] = Cytotoxicity in human multiple myeloma cells assessed as viable cells at 50 uM after 24 hrs by annexin V/propidium iodide staining based flow cytometry (reference value: 48.2%); type: functional; details: Multiple myeloma cell, read-out: Activity
# [9] = Cytotoxicity in human B-CLL assessed as viable cells at 100 uM after 24 hrs by annexin V/propidium iodide staining based flow cytometry (reference value: 65.8 to 78%); type: functional; details: read-out: Activity
# MCF7 [10] = experiment: Increase in CDKN1A mRNA level in human MCF7 cells at 50 uM after 12 hrs by TLDA; type: functional, cell-based
# Summary of the method: (§3)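 SKBR3 and MCF7 cells seeded at 2 × 10⁵ per well, treated 12 h with 50 µM compound (DMSO stock); total RNA extracted, cDNA made with random hexamers, gene expression profiled by TaqMan low-density arrays (qPCR, duplicate per gene). Normalised to RPLP0; fold change versus DMSO vehicle-treated cells, calculated as 2^-ΔΔCT.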
# SK-BR-3 [11] = experiment: Cell cycle arrest in human SKBR3 cells by accumulation of cells at S phase at 100 uM after 48 hrs by propidium iodide-staining based flow cytometry (reference value: 30%); type: functional
# [12] = Cytotoxicity against human U87 cells after 72 hrs by colorimetric assay; type: functional, cell-based, U-87MG ATCC; details: Homo sapiens, U-87 MG, 72 h; read-out: IC50; summary of the method: as §2
# [13] = Cytotoxicity in human multiple myeloma cells assessed as late apoptotic/necrotic cells at 200 uM after 24 hrs by annexin V/propidium iodide staining based flow cytometry (reference value: 9.1%); type: functional, Multiple myeloma cell
# [14] = Cytotoxicity in human B-CLL assessed as early apoptotic cells at 100 uM after 24 hrs by annexin V/propidium iodide staining based flow cytometry (reference value: 3.6 to 20.2%); type: functional
# [15] = Cytotoxicity in human B-CLL assessed as pre-necrotic cells at 100 uM after 24 hrs by annexin V/propidium iodide staining based flow cytometry (reference value: 1.3 to 3.7%); type: functional
# Canavalia ensiformis [16] = experiment: Inhibition of alpha-mannosidase from jack bean at 1 mM at pH 5; summary of the method: as §1
# SK-BR-3 [17] = experiment: Cell cycle arrest in human SKBR3 cells by accumulation of cells at G2/M phase at 100 uM after 48 hrs by propidium iodide-staining based flow cytometry (reference value: 16%); type: functional
# [18] = Cytotoxicity in human multiple myeloma cells assessed as viable cells at 200 uM after 24 hrs by annexin V/propidium iodide staining based flow cytometry (reference value: 48.2%); type: functional; details: Multiple myeloma cell, read-out: Activity
# MCF7 [19] = experiment: Increase in CDKN1C mRNA level in human MCF7 cells at 50 uM after 12 hrs by TLDA; type: functional, cell-based; summary of the method: as §3
# [20] = Cytotoxicity in human multiple myeloma cells assessed as viable cells at 100 uM after 24 hrs by annexin V/propidium iodide staining based flow cytometry (reference value: 48.2%); type: functional; details: Multiple myeloma cell, read-out: Activity
# SK-BR-3 [21] = experiment: Cell cycle arrest in human SKBR3 cells by accumulation of cells at G1 phase at 200 uM after 48 hrs by propidium iodide-staining based flow cytometry (reference value: 54%); type: functional
# Aspergillus niger = experiment: Inhibition of beta-xylosidase from Aspergillus niger at pH 5; design: concentration or dose not given beside the values; details: concentration not given here
# [22] = Cytotoxicity in human multiple myeloma cells assessed as early apoptotic cells at 200 uM after 24 hrs by annexin V/propidium iodide staining based flow cytometry (reference value: 0.1%); type: functional, Multiple myeloma cell
# A549 [23] = experiment: Cytotoxicity against human A549 cells after 72 hrs by colorimetric assay in presence of pan-caspase inhibitor zVAD-fmk; type: functional, cell-based
# MCF7 [24] = experiment: Decrease in cyclinE1 mRNA level in human MCF7 cells at 50 uM after 12 hrs by TLDA; type: functional, cell-based; summary of the method: as §3
# A549 [25] = experiment: Cytotoxicity against human A549 cells after 72 hrs by colorimetric assay in presence of antioxidant N-acetyl-cysteine; type: functional, cell-based
# SK-BR-3 [26] = experiment: Decrease in ID1 mRNA level in human SKBR3 cells at 50 uM after 12 hrs by TLDA; type: functional, cell-based; summary of the method: as §3
# MCF7 [27] = experiment: Decrease in hTERT mRNA level in human MCF7 cells at 50 uM after 12 hrs by TLDA; type: functional, cell-based; summary of the method: as §3
# SK-BR-3 [28] = experiment: Increase in CDKN1C mRNA level in human SKBR3 cells at 50 uM after 12 hrs by TLDA; type: functional, cell-based; summary of the method: as §3
# SK-BR-3 [29] = experiment: Increase in CDKN1A mRNA level in human SKBR3 cells at 50 uM after 12 hrs by TLDA; type: functional, cell-based; summary of the method: as §3
# Beta-galactosidase (Escherichia coli), sequence (Q8VNN2 whole entry, looked up): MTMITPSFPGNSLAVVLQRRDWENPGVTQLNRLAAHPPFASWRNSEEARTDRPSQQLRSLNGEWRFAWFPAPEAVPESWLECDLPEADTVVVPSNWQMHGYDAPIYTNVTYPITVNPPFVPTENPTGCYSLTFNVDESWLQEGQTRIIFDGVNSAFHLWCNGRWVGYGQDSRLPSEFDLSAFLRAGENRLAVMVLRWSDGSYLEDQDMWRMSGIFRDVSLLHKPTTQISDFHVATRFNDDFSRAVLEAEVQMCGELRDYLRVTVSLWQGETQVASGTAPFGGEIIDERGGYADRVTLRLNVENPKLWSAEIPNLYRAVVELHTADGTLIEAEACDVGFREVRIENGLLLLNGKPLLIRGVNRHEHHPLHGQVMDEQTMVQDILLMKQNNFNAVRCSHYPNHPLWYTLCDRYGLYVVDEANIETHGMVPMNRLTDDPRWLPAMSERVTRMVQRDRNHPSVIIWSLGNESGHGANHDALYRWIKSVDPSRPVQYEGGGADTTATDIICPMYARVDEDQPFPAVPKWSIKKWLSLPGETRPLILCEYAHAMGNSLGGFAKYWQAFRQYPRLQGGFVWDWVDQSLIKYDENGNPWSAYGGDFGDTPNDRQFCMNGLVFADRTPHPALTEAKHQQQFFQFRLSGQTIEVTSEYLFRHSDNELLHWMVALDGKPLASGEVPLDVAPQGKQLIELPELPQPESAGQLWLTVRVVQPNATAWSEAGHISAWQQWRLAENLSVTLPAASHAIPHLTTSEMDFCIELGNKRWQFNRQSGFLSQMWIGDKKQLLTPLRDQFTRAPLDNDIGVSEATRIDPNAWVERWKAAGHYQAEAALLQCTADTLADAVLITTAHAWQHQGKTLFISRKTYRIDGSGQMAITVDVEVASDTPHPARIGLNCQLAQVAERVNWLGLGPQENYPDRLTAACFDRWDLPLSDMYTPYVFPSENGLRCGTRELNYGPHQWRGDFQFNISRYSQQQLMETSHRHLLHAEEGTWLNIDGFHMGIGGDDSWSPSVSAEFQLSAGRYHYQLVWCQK
smiles,measurement,setting,value
OC[C@H](NC[C@H]1NC[C@H](O)[C@@H]1O)c1ccc(-c2ccc(C(F)(F)F)cc2)cc1,Activity,SK-BR-3 [1],42%
same,inhibition,[2],< 10%
same,Activity,[3],21.3%
same,inhibition,[4],< 10%
same,inhibition,Canavalia ensiformis [5],< 10%
same,viability at 200 µM,[6],1.6%
same,IC50,MDA-MB-231,66 µM
same,Activity,SK-BR-3 [7],30%
same,viability at 50 µM,[8],42.8%
same,viability at 100 µM,[9],5.1%
same,Activity,MCF7 [10],Active
same,Activity,SK-BR-3 [11],9%
same,IC50,[12],80 µM
same,Activity,[13],75.4%
same,Activity,[14],2.7%
same,Activity,[15],0.8%
same,inhibition,Canavalia ensiformis [16],98%
same,Activity,SK-BR-3 [17],43%
same,viability at 200 µM,[18],3%
same,Activity,MCF7 [19],Active
same,viability at 100 µM,[20],27.6%
same,Activity,SK-BR-3 [21],42%
same,inhibition,Aspergillus niger,52%
same,Activity,[22],0.3%
same,Activity,A549 [23],Active
same,Activity,MCF7 [24],Active
same,Activity,A549 [25],Active
same,Activity,SK-BR-3 [26],Active
same,Activity,MCF7 [27],Active
same,Activity,SK-BR-3 [28],Active
same,Activity,SK-BR-3 [29],Active

# Source: ChEMBL document CHEMBL1157882, “Novel 2-[(benzylamino)methyl]pyrrolidine-3,4-diol derivatives as alpha-mannosidase inhibitors and with antitumor activities against hematological and solid malignancies” (Bioorg Med Chem, 2010)
